According to ChEMBL document CHEMBL2169868, “Flavone-based novel antidiabetic and antidyslipidemic agents” (J Med Chem, 2012):
Activity calls are given as the source filed them. No cut-off for these calls is given here.

What was measured:
Syrian golden hamster [1] = experiment: Antidyslipidemic activity in high fructose and high-fat diet fed dyslipidemic Syrian golden hamster model assessed as increase in lipoprotein lipase level at 30 mg/kg/day, po for 7 day, po; assay type: functional, Mesocricetus auratus
How it was run: (§1)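 Syrian golden hamsters fed high-fructose high-fat diet; oral dosing in 1% gum acacia at 10, 30, 100 mg/kg (or 25 mg/kg) for 7 days, sham control given vehicle; plasma TG, cholesterol, LDL-C, HDL-C, glycerol and NEFA (kits), lipoprotein lipase activity and body weight; % change versus HFD control, six hamsters per group.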

Rattus norvegicus [2] = experiment: Antihyperlipidemic activity in Triton-induced dyslipidemic Wistar rat model assessed as reduction in triglyceride level at 100 mg/kg, po; assay type: functional; design: scale not given: the % may be the effect or the level left
How it was run: (§2)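 Male Wistar rats, 8−10 weeks, about 160 g, fed normal pellet diet. Triton X-100 given at 400 mg/kg ip; compound given orally in 1% gum acacia. Retro-orbital blood taken 18 h after Triton and serum separated at 1500g for 10 min. TG and cholesterol measured by kit. Mean % change versus dyslipidemic control, 5 animals.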

Syrian golden hamster [3] = experiment: Reduction in body weight in high fructose and high-fat diet fed dyslipidemic Syrian golden hamster model at 30 mg/kg/day, po for 7 days; assay type: functional, Mesocricetus auratus; design: scale not given: the % may be the effect or the level left
How it was run: (§3)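 HFD-fed Syrian golden hamsters, six per group, fed a high-fructose diet. Oral dosing in 1% gum acacia for 7 days. Sham group received vehicle. Plasma TG was measured and body weight tracked. Results given as % change versus HFD control.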

Syrian golden hamster [4] = experiment: Antidyslipidemic activity in high fructose and high-fat diet fed dyslipidemic Syrian golden hamster model assessed as reduction in triglyceride level at 100 mg/kg/day for 7 days; assay type: functional, Mesocricetus auratus; design: scale not given: the % may be the effect or the level left; how it was run: as §1
Syrian golden hamster [5] = experiment: Antidyslipidemic activity in high fructose and high-fat diet fed dyslipidemic Syrian golden hamster model assessed as reduction in LDL-cholesterol level at 30 mg/kg/day, po for 7 day, po; assay type: functional, Mesocricetus auratus; design: scale not given: the % may be the effect or the level left; how it was run: as §1
Rattus norvegicus [6] = experiment: Antihyperlipidemic activity in Triton-induced dyslipidemic Wistar rat model assessed as reduction in phospholipid level at 100 mg/kg, po; assay type: functional; design: scale not given: the % may be the effect or the level left; how it was run: as §2
Syrian golden hamster [7] = experiment: Antidyslipidemic activity in high fructose and high-fat diet fed dyslipidemic Syrian golden hamster model assessed as reduction in triglyceride level at 30 mg/kg/day, po for 7 day, po; assay type: functional, Mesocricetus auratus; design: scale not given: the % may be the effect or the level left; how it was run: as §3
Syrian golden hamster [8] = experiment: Antidyslipidemic activity in high fructose and high-fat diet fed dyslipidemic Syrian golden hamster model assessed as reduction in LDL-cholesterol level at 25 mg/kg/day for 7 days; assay type: functional, Mesocricetus auratus; design: scale not given: the % may be the effect or the level left; how it was run: as §1
Syrian golden hamster [9] = experiment: Antidyslipidemic activity in high fructose and high-fat diet fed dyslipidemic Syrian golden hamster model assessed as reduction in triglyceride level at 25 mg/kg/day for 7 days; assay type: functional, Mesocricetus auratus; design: scale not given: the % may be the effect or the level left; how it was run: as §3
Rattus norvegicus [10] = experiment: Antidiabetic activity in sucrose loaded Wistar rat model assessed as reduction in glucose levels at 100 mg/kg, po; assay type: functional; design: scale not given: the % may be the effect or the level left
Rattus norvegicus [11] = experiment: Antihyperlipidemic activity in Triton-induced dyslipidemic Wistar rat model assessed as reduction in cholesterol level at 100 mg/kg, po; assay type: functional; design: scale not given: the % may be the effect or the level left; how it was run: as §2
Syrian golden hamster [12] = experiment: Antidyslipidemic activity in high fructose and high-fat diet fed dyslipidemic Syrian golden hamster model assessed as reduction in body weight at 25 mg/kg/day for 7 days; assay type: functional, Mesocricetus auratus; design: scale not given: the % may be the effect or the level left; how it was run: as §1
Rattus norvegicus [13] = experiment: Antidiabetic activity in sucrose challenged streptozotocin-induced diabetic Sprague-Dawley rat model assessed as reduction in glucose levels at 100 mg/kg, po measured after 5 hrs; assay type: functional; design: scale not given: the % may be the effect or the level left
Syrian golden hamster [14] = experiment: Antidyslipidemic activity in high fructose and high-fat diet fed dyslipidemic Syrian golden hamster model assessed as reduction in glycerol level at 30 mg/kg/day, po for 7 day, po; assay type: functional, Mesocricetus auratus; design: scale not given: the % may be the effect or the level left; how it was run: as §1
Syrian golden hamster [15] = experiment: Antidyslipidemic activity in high fructose and high-fat diet fed dyslipidemic Syrian golden hamster model assessed as increase in HDL-cholesterol level at 30 mg/kg/day, po for 7 day, po; assay type: functional, Mesocricetus auratus; how it was run: as §1
Syrian golden hamster [16] = experiment: Antidyslipidemic activity in high fructose and high-fat diet fed dyslipidemic Syrian golden hamster model assessed as reduction in LDL-cholesterol level at 100 mg/kg/day for 7 days; assay type: functional, Mesocricetus auratus; design: scale not given: the % may be the effect or the level left; how it was run: as §1
Syrian golden hamster [17] = experiment: Antidyslipidemic activity in high fructose and high-fat diet fed dyslipidemic Syrian golden hamster model assessed as reduction in body weight at 100 mg/kg/day for 7 days; assay type: functional, organism-based; details: Mesocricetus auratus; how it was run: as §1
Rattus norvegicus [18] = experiment: Antidiabetic activity in sucrose challenged streptozotocin-induced diabetic Sprague-Dawley rat model assessed as reduction in glucose levels at 100 mg/kg, po measured after 24 hrs; assay type: functional
Syrian golden hamster [19] = experiment: Antidyslipidemic activity in high fructose and high-fat diet fed dyslipidemic Syrian golden hamster model assessed as reduction in NEFA level at 30 mg/kg/day, po for 7 day, po; assay type: functional, Mesocricetus auratus; design: scale not given: the % may be the effect or the level left; how it was run: as §1
Mus musculus [20] = experiment: Antidyslipidemic activity in diabetic C57BL/KsJ db/db mouse model assessed as increase in plasma HDL-cholesterol level at 25 mg/kg, po qd for 10 days; assay type: functional
How it was run: (§4)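 db/db mice (blood glucose 200−350, TG 170−250, cholesterol 170−250, HDL-C 32−40 mg/dL) dosed orally at 25 mg/kg daily for 10 days; retro-orbital blood taken on day 11 for plasma TG, cholesterol and HDL-C (and HDL-C/CHOL ratio); mean % change versus vehicle control, 5 mice per group; Student t test.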

Syrian golden hamster [21] = experiment: Antidyslipidemic activity in high fructose and high-fat diet fed dyslipidemic Syrian golden hamster model assessed as reduction in cholesterol level at 25 mg/kg/day for 7 days; assay type: functional, Mesocricetus auratus; design: scale not given: the % may be the effect or the level left
Mus musculus [22] = experiment: Antidyslipidemic activity in diabetic C57BL/KsJ db/db mouse model assessed as reduction in plasma triglyceride level at 25 mg/kg, po qd for 10 days; assay type: functional; design: scale not given: the % may be the effect or the level left; how it was run: as §4
Mus musculus [23] = experiment: Reduction in body weight in diabetic C57BL/KsJ db/db mouse model in hyperglycemia at 25 mg/kg, po qd for 10 days relative to untreated control; assay type: functional
How it was run: (§5)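 db/db mice (C57BL/KsJ, 12−18 weeks, 40−50 g, glucose 200−350 mg/dL), housed at 23 ± 2.0 °C on a 12 h light cycle. Oral dosing daily for 10 days. Blood glucose checked each morning through day 9. Body weight recorded daily from day 1 to day 10. Mean % change versus vehicle, 5 mice per group; Student t test.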

Mus musculus [24] = experiment: Antihyperglycemic activity in diabetic C57BL/KsJ db/db mouse model assessed as improvement in glucose tolerance in hyperglycemia at 25 mg/kg, po qd for 10 days; assay type: functional
How it was run: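 Male/female C57BL/KsJ db/db mice, 12−18 weeks, 40−50 g, selected for glucose 200−350 mg/dL. Oral dosing daily for 10 days. OGTT on day 10 after an overnight fast: compound at −30 min, then 3 g/kg oral glucose at 0 min. Glucose read at 30, 60, 90 and 120 min. AUC taken versus vehicle, 5 mice per group.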

Syrian golden hamster [25] = experiment: Antidyslipidemic activity in high fructose and high-fat diet fed dyslipidemic Syrian golden hamster model assessed as increase in HDL-cholesterol level at 25 mg/kg/day for 7 days; assay type: functional, Mesocricetus auratus
Mus musculus [26] = experiment: Antihyperglycemic activity in diabetic C57BL/KsJ db/db mouse model assessed as reduction in plasma insulin level in hyperglycemia at 25 mg/kg, po qd for 10 days; assay type: functional; design: scale not given: the % may be the effect or the level left
How it was run: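 db/db mice dosed orally every day for 10 days. On day 11, retro-orbital blood was drawn and plasma insulin measured. Mean % change versus vehicle-treated control, 5 mice per group; Student t test.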

Mus musculus [27] = experiment: Antihyperglycemic activity in diabetic C57BL/KsJ db/db mouse model assessed as reduction in hyperglycemia at 25 mg/kg, po qd for 10 days; assay type: functional; design: scale not given: the % may be the effect or the level left; how it was run: as §5
Mus musculus [28] = experiment: Antidyslipidemic activity in diabetic C57BL/KsJ db/db mouse model assessed as reduction in plasma cholesterol level at 25 mg/kg, po qd for 10 days; assay type: functional; design: scale not given: the % may be the effect or the level left; how it was run: as §4
Mus musculus [29] = experiment: Antidyslipidemic activity in diabetic C57BL/KsJ db/db mouse model assessed as increase in plasma HDL-C/cholesterol ratio at 25 mg/kg, po qd for 10 days; assay type: functional; how it was run: as §4

CC(C)OC(=O)C(C)(C)Oc1ccc(C(=O)c2ccc(Cl)cc2)cc1 [FENOFIBRATE]
Activity (Syrian golden hamster [1]): 24.7%
Activity (Rattus norvegicus [2]): 32.9%
Activity (Syrian golden hamster [3]): 10.2%
Activity (Syrian golden hamster [4]): 53.4%
Activity (Syrian golden hamster [5]): 32.3%
Activity (Rattus norvegicus [6]): 30.3%
Activity (Syrian golden hamster [7]): 30.2%
Activity (Syrian golden hamster [8]): 26.8%
Activity (Syrian golden hamster [9]): 25.5%
Activity (Rattus norvegicus [10]): 6.43%
Activity (Rattus norvegicus [11]): 18.9%
Activity (Syrian golden hamster [12]): 6.78%
Activity (Rattus norvegicus [13]): 1.47%
Activity (Syrian golden hamster [14]): 22.1%
Activity (Syrian golden hamster [15]): 9.68%
Activity (Syrian golden hamster [16]): 56.3%
Activity (Syrian golden hamster [17]): Active
Activity (Rattus norvegicus [18]): inactive
Activity (Syrian golden hamster [19]): 22.2%

CC(C)(C)NC[C@@H](O)COc1ccc2c(=O)cc(-c3cc(OCc4ccccc4)cc(OCc4ccccc4)c3)oc2c1
Activity (Mus musculus [20]): 8.3%
Activity (Syrian golden hamster [21]): 5.52%
Activity (Mus musculus [22]): 14.1%
Activity (Mus musculus [23]): inactive
Activity (Mus musculus [24]): 33.3%
Activity (Syrian golden hamster [25]): 7.08%
Activity (Mus musculus [26]): 18%
Activity (Mus musculus [27]): 34.1%
Activity (Syrian golden hamster [8]): 9.78%
Activity (Mus musculus [28]): 15.9%
Activity (Syrian golden hamster [9]): 8.4%
Activity (Syrian golden hamster [12]): 3.73%
Percent increase in HDL-C/cholesterol ratio vs vehicle (Mus musculus [29]): 28.8
